This is an account of results in ChEMBL document CHEMBL1125455, “Novel anthraquinone inhibitors of human leukocyte elastase and cathepsin G” (J Med Chem, 1992).

Experiment [1] deals with T1, Neutrophil elastase (Homo sapiens, UniProt P08246).
T1 sequence (P08246 whole entry): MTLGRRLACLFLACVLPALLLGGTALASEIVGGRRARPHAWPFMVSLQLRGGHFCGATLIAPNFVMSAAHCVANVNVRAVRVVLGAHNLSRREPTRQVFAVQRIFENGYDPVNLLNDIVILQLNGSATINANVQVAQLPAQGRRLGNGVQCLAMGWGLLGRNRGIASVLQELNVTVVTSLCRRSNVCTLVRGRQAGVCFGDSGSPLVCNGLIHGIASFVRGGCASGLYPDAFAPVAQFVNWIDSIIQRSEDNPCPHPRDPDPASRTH
Description: In vitro inhibition of human leukocyte elastase.

Experiment [2] addresses T2, Chymotrypsin-like elastase family member 2A (Sus scrofa) (UniProt P08419).
T2 sequence (whole entry): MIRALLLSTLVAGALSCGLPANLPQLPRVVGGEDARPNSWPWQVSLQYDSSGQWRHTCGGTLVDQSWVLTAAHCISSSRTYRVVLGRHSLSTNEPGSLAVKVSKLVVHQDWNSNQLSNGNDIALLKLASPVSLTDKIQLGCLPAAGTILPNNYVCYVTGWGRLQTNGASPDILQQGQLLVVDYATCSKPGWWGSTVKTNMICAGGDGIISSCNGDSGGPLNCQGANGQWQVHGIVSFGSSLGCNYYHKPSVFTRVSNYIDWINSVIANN
Description: Inhibitory activity against Porcine Pancreatic Elastase (PPE) at 62 uM concentration.

Experiment [3] concerns the target T1, Neutrophil elastase. Description: Compound was tested for the enzyme inhibitory activity against Human Leukocyte Elastase (HLE) at 62 uM concentration.
In experiment [4] the target is T3, Neutrophil elastase (Homo sapiens) (UniProt P08246).
T3 sequence (whole entry): T1 sequence (P08246 whole entry)
The experiment is described as follows: Inhibitory activity against Human Leukocyte Elastase (HLE) at 62 uM concentration.

Experiment [5] concerns the target T4, Cathepsin G (Homo sapiens) (UniProt P08311).
T4 sequence (whole entry): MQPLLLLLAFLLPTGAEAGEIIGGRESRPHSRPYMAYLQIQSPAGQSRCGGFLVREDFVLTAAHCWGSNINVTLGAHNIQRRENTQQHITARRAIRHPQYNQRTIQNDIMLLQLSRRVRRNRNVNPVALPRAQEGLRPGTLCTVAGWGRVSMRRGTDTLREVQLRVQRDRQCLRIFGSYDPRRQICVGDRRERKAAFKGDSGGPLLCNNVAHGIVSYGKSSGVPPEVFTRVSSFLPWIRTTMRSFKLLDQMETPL
Description: Inhibitory activity against Cathepsin G (CatG) at 62 uM concentration; NI = no inhibition.

For experiment [6], the target named is Chymotrypsinogen A (Bos taurus) (UniProt P00766). The experiment is described as follows: Inhibitory activity against Chymotrypsinogen at 62 uM concentration. The note with it: Sus scrofa.
Experiment [7] shares this target. Description: Inhibitory activity against Chymotrypsinogen at 62 uM concentration; NI = no inhibition. The note with it: Sus scrofa.
Experiment [8] concerns the target T4, Cathepsin G (Homo sapiens). The experiment is described as follows: Inhibitory activity against Cathepsin G (CatG) at 62 uM concentration.
Experiment [9] has as its target T3, Neutrophil elastase (Homo sapiens). The experiment is described as follows: Inhibitory activity against Human Leukocyte Elastase (HLE) at 59 uM concentration.
Experiment [10] concerns the target T2, Chymotrypsin-like elastase family member 2A (Sus scrofa). Description: Inhibitory activity against Porcine Pancreatic Elastase (PPE) at 59 uM concentration; NI = no inhibition.
For experiment [11], the target named is T3, Neutrophil elastase (Homo sapiens). The experiment is described as follows: Inhibitory activity against Human Leukocyte Elastase (HLE) at 63 uM concentration. The method, boiled down: (§1)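 Percent inhibition of enzyme activity at a single inhibitor concentration. Assays run at 25 °C in 0.1 M HEPES, 0.5 M NaCl, pH 7.5, with 9-11% DMSO. The method otherwise follows an earlier report.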

Experiment [12] deals with T2, Chymotrypsin-like elastase family member 2A (Sus scrofa). The experiment is described as follows: Inhibitory activity against Porcine Pancreatic Elastase (PPE) at 63 uM concentration. The method, boiled down: as §1
The target of experiment [13] is Chymotrypsinogen A (Bos taurus) (UniProt P00766). The experiment is described as follows: Inhibitory activity against Chymotrypsinogen at 63 uM concentration. The method, boiled down: as §1
Experiment [14] deals with T4, Cathepsin G (Homo sapiens). Description: Inhibitory activity against Cathepsin G (CatG) at 63 uM concentration. The method, boiled down:
as §1

For experiment [15], the target named is T5, Cathepsin G (Homo sapiens, UniProt P08311).
T5 sequence (P08311 whole entry): T4 sequence (whole entry)
The experiment is described as follows: Compound was tested for the enzyme inhibitory activity against Cathepsin G; NI = no inhibition.

For experiment [16], the target named is T1, Neutrophil elastase. Description: Compound was tested for the enzyme inhibitory activity against Human Leukocyte elastase.
Experiment [17] addresses T1, Neutrophil elastase. Description: HLE-inhibitor (Human Leukocyte Elastase) dissociation constant determined by using Dixon Plot.
Experiment [18] concerns the target T1, Neutrophil elastase. Description: Compound was tested for the enzyme inhibitory activity against Human Leukocyte Elastase (HLE).
For experiment [19], the target named is Chymotrypsinogen A (Bos taurus) (UniProt P00766). The experiment is described as follows: Inhibitory activity against Chymotrypsinogen at 30 uM concentration.
Experiment [20] concerns the target T4, Cathepsin G (Homo sapiens). Description: Inhibitory activity against Cathepsin G (CatG) at 30 uM concentration; NI = no inhibition.
Experiment [21] deals with T3, Neutrophil elastase (Homo sapiens). Description: Inhibitory activity against Human Leukocyte Elastase (HLE) at 30 uM concentration.
For experiment [22], the target named is T2, Chymotrypsin-like elastase family member 2A (Sus scrofa). Description: Inhibitory activity against Porcine Pancreatic Elastase (PPE) at 30 uM concentration.
Experiment [23] addresses T5, Cathepsin G. Description: Compound was tested for the enzyme inhibitory activity against Cathepsin G (CatG); NI = no inhibition.
Experiment [24] has as its target T5, Cathepsin G. Description: Inhibition of Cathepsin G (CatG).
Experiment [25] has as its target T5, Cathepsin G. The experiment is described as follows: Compound was tested for the enzyme inhibitory activity against Cathepsin G.

Structures are written as SMILES. Active and inactive are the calls of the source. The calls are words filed in the database; no cut-off is given here. Some results are limits rather than exact numbers.

The IC50 is the concentration at which inhibition is half-maximal. Lower therefore signals higher potency. Take `CCCCCc1ccc2c(c1O)C(=O)c1c(O)cccc1C2=O`: the midpoint of inhibition against Neutrophil elastase [1], the IC50, lay at 3.9 µM.

Broadly, the inhibition is the change of the read-out against control, counted positive when it falls. With `CC(=O)Oc1cc(OC(C)=O)c2c(c1)C(=O)c1cc(C)cc(OC(C)=O)c1C2=O` [EMODIN TRIACETATE], the inhibition in experiment [2] was 22%; in [4] it was 79%; in [6] it was 3%. On Neutrophil elastase [3], the IC50 was found to be 13 µM. Also, in experiment [5], the inhibition result is “inactive”.

In the case of `O=C1c2cc(O)cc(O)c2C(=O)c2c(O)cc(CO)cc21`, the inhibition worked out at 4% in experiment [2], 26% in experiment [4] and 22% in experiment [8]. The inhibition result in [7] was “inactive”.

In experiment [9], `CC(=O)Oc1cccc2c1C(=O)c1c(OC(C)=O)cc(CBr)cc1C2=O` showed an inhibition of 33%. Besides, in experiment [10], the inhibition entry was “inactive”.

Regarding `O=C1c2cccc(O)c2C(=O)c2c(O)cc(CO)cc21`, the inhibition in [11] stood at 21%; in [12], 18%; in [13], 13%; in [14], 3%.

`CCCc1ccc2c(c1O)C(=O)c1c(O)cccc1C2=O` showed an IC50 at Neutrophil elastase [1] of 4.2 µM.

In the case of `COc1c(C)ccc2c1C(=O)c1ccccc1C2=O`, the IC50 result against Cathepsin G [15] is “Not Active”; on Neutrophil elastase [16] it was more than 60 µM.

By Ki is commonly meant a measure of affinity in units of concentration, obtained from inhibition or displacement. Lower therefore signals tighter binding. Take `CCCCOC(=O)Oc1cc(C)cc2c1C(=O)c1c(OC(=O)OCCCC)cc(OC)cc1C2=O`: the Ki at Neutrophil elastase [17] worked out at 2.8 µM. At Neutrophil elastase [18], this compound gave an IC50 of 2.5 µM.

For `O=C1c2cccc(O)c2C(=O)c2c1ccc(Cc1ccccc1)c2O`, the IC50 against Neutrophil elastase [1] came to 13 µM.

On Neutrophil elastase [1], `CCCCCCc1ccc2c(c1OC(=O)OCCCC)C(=O)c1c(OC(=O)OCCCC)cccc1C2=O` came in with an IC50 of 2.1 µM. The compound further returned a Ki on Neutrophil elastase [17] of 0.43 µM.

On to `COc1cc(OC)c2c(c1)C(=O)c1cc(C)cc(OC)c1C2=O`, for which the inhibition in experiment [19] was 6%; in experiment [21], 16%; in experiment [22], 4%. For the same compound, the inhibition result in [20] is “inactive”.

On to `COc1cccc2c1C(=O)c1c(ccc(CC(C)C)c1OC(C)=O)C2=O`, for which, at Cathepsin G [23], the IC50 result is recorded as “No inhibition”.

Take `CCCc1ccc2c(c1O)C(=O)c1c(OC)cccc1C2=O`: the IC50 on Cathepsin G [24] was more than 60 µM; against Neutrophil elastase [1], 8.7 µM.

Turning to `CCCCCCc1ccc2c(c1O)C(=O)c1c(O)cccc1C2=O`, the IC50 at Cathepsin G [24] was determined as 28 µM; on Neutrophil elastase [1], 4.2 µM.

Take `Cc1ccc2c(c1O)C(=O)c1ccccc1C2=O`: the IC50 on Cathepsin G [25] is more than 60 µM; against Neutrophil elastase [16], 11 µM.

On to `CCCCc1ccc2c(c1O)C(=O)c1c(OC)cccc1C2=O`, for which the IC50 at Neutrophil elastase [1] amounted to 5.9 µM.

Regarding `COc1cccc2c1C(=O)c1c(ccc(C)c1O)C2=O`, the figures for the IC50 result against Cathepsin G [23] and on Neutrophil elastase [1] were “Not Active” and 19 µM, respectively.

Compound `CCCCOC(=O)Oc1cccc2c1C(=O)c1c(OC(=O)OCCCC)cccc1C2=O` yielded an IC50 on Neutrophil elastase [1] of 12 µM. On Neutrophil elastase [17], this compound gave a Ki of 7.5 µM.

With `Cc1ccc2c(c1O)C(=O)c1c(O)cccc1C2=O`, the IC50 at Neutrophil elastase [1] was determined as 9.9 µM.

For `CCCCCCc1ccc2c(c1O)C(=O)c1c(OC)cccc1C2=O`, the IC50 at Cathepsin G [25] is more than 60 µM; against Neutrophil elastase [16], 6 µM.
